From ChEMBL document CHEMBL3992497, “Synthesis, structure-activity relationships and biological evaluation of 7-phenyl-pyrroloquinolinone 3-amide derivatives as potent antimitotic agents” (Eur J Med Chem, 2017)
Activity calls are given as the source filed them. The calls are words filed in the database; no cut-off is given here.

What was measured:
[1] = system: HL-60; test: Antiproliferative activity against human HL60 cells after 72 hrs by MTT assay; type: functional; conditions: HL-60, 72 h
Procedure, shortened: (§1)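 Compounds from 10 mM DMSO stocks. Cells seeded at 8 × 10^3 per well and held 18 h at 37 °C in humidified 5% CO2. Medium was then replaced with fresh medium holding graded compound concentrations, in triplicate, for 72 h at 37 °C. Viability was read by MTT. GI50 is the concentration giving 50% inhibition of proliferation. Mean ± SE of ≥3 independent dose-response experiments.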

[2] = system: CCRF-CEM; test: Antiproliferative activity against human CCRF-CEM cells after 72 hrs by MTT assay; type: functional; procedure, shortened: as §1
[3] = system: RS4-11; test: Antiproliferative activity against human RS4:11 cells after 72 hrs by MTT assay; type: functional; conditions: RS4-11, 72 h; procedure, shortened: as §1
[4] = system: Jurkat; test: Antiproliferative activity against human Jurkat cells after 72 hrs by MTT assay; type: functional; procedure, shortened: as §1
[5] = system: SEM cells; test: Antiproliferative activity against human SEM cells after 72 hrs by MTT assay; type: functional; procedure, shortened: as §1
[6] = system: MV4-11; test: Antiproliferative activity against human MV4-11 cells after 72 hrs by MTT assay; type: functional; conditions: MV4-11, 72 h; procedure, shortened: as §1
[7] = system: THP-1; test: Antiproliferative activity against human THP1 cells after 72 hrs by MTT assay; type: functional; conditions: THP-1, 72 h; procedure, shortened: as §1
[8] = system: HeLa; test: Antiproliferative activity against human HeLa cells after 72 hrs by MTT assay; type: functional; procedure, shortened: as §1
[9] = system: A549; test: Antiproliferative activity against human A549 cells after 72 hrs by MTT assay; type: functional; conditions: A549, 72 h; procedure, shortened: as §1
[10] = system: HT-29; test: Antiproliferative activity against human HT-29 cells after 72 hrs by MTT assay; type: functional; conditions: HT-29, 72 h; procedure, shortened: as §1
[11] = system: MCF7; test: Antiproliferative activity against human MCF7 cells after 72 hrs by MTT assay; type: functional; conditions: MCF7, 72 h; procedure, shortened: as §1
[12] = system: PBL; test: Antiproliferative activity against human PBL after 72 hrs by MTT assay; type: cell-based
Procedure, shortened: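 PBL from healthy donors separated on a Lymphoprep gradient, washed, and held overnight at 1.0 × 10^6 cells/mL in RPMI-1640 with 10% FBS. Non-adherent resting cells resuspended at 5 × 10^5 cells/mL without PHA. Graded compound concentrations for 72 h, then MTT. Mean ± SEM of three separate experiments.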

[13] = system: HeLa; test: Cell cycle arrest in human HeLa cells assessed as accumulation at G2/M phase at 50 to 100 nM after 24 hrs by propidium iodide staining based flow cytometry; type: functional
Procedure, shortened: (§2)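 5 × 10^5 cells exposed to varying compound concentrations for 24 h. Cells collected, fixed in ice-cold 70% ethanol, and lysed in buffer with RNase A and 0.1% Triton X-100. PI-stained, then analysed by flow cytometry for phase distribution from DNA histograms. Mean of two independent experiments.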

[14] = system: Jurkat; test: Cell cycle arrest in human Jurkat cells assessed as accumulation at G2/M phase at 50 to 100 nM after 24 hrs by propidium iodide staining based flow cytometry; type: functional; procedure, shortened: as §2
[15] = system: PBL; test: Antiproliferative activity against phytohematoaglutinin-stimulated human PBL after 72 hrs by MTT assay; type: cell-based
Procedure, shortened: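 Donor PBL isolated on a Lymphoprep gradient and rested overnight in RPMI-1640 with 10% FBS. Non-adherent cells resuspended at 5 × 10^5 cells/mL in growth medium with 2.5 μg/mL PHA. Graded compound concentrations added; viability by MTT at 72 h. Mean ± SEM of three separate experiments.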

[16] = Inhibition of bovine brain tubulin assembly preincubated for 20 mins followed by GTP addition by turbidometric method; set-up: species or system Bos taurus
Procedure, shortened: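 Varying compound concentrations pre-incubated with 10 μM bovine brain tubulin in glutamate buffer at 30 °C, then chilled to 0 °C. GTP added to 0.4 mM final, mixture warmed to 30 °C, turbidity followed at 350 nm.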

[17] = species on record: Bos taurus; test: Inhibition of [3H]colchicine binding to bovine brain tubulin at 5 uM relative to control
Procedure, shortened: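 Reaction mixtures held 1 μM tubulin, 5 μM [3H]colchicine and 5 μM test compound. Inhibition of bound radiolabel measured relative to control.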

[18] = system: HeLa; test: Induction of ROS generation in human HeLa cells at 10 to 100 nM after 24 to 48 hrs by H2-DCFDA staining based flow cytometry; type: functional, cell-based
Procedure, shortened: (§3)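 Cells exposed for 24 or 48 h at the indicated concentrations, then loaded with H2-DCFDA. ROS read as oxidised DCF fluorescence by flow cytometry. Mean ± SEM of three independent experiments.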

[19] = system: Jurkat; test: Induction of ROS generation in human Jurkat cells at 10 to 100 nM after 24 to 48 hrs by H2-DCFDA staining based flow cytometry; type: functional, cell-based; procedure, shortened: as §3
[20] = system: HeLa; test: Cell cycle arrest in human HeLa cells assessed as accumulation at G2/M phase at 100 nM after 24 hrs by propidium iodide staining based flow cytometry relative to control; type: functional; procedure, shortened: as §2
[21] = system: Jurkat; test: Cell cycle arrest in human Jurkat cells assessed as accumulation at G2/M phase at 100 nM after 24 hrs by propidium iodide staining based flow cytometry relative to control; type: functional; procedure, shortened: as §2
[22] = system: HeLa; test: Cell cycle arrest in human HeLa cells assessed as reduction in S phase at 50 to 100 nM after 24 hrs by propidium iodide staining based flow cytometry relative to control; type: functional; procedure, shortened: as §2
[23] = system: HeLa; test: Cell cycle arrest in human HeLa cells assessed as reduction in G1 phase at 50 to 100 nM after 24 hrs by propidium iodide staining based flow cytometry relative to control; type: functional; procedure, shortened: as §2
[24] = system: HeLa; test: Cell cycle arrest in human HeLa cells assessed as accumulation at G2/M phase after 24 hrs by propidium iodide staining based flow cytometry; type: functional; procedure, shortened: as §2
[25] = system: Jurkat; test: Cell cycle arrest in human Jurkat cells assessed as accumulation at G2/M phase after 24 hrs by propidium iodide staining based flow cytometry; type: functional; procedure, shortened: as §2
[26] = Selectivity index, ratio of IC50 for phytohematoaglutinin-stimulated human PBL to GI50 for human CCRF-CEM cells
Procedure, shortened: (§4)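 Ratio of two 72 h MTT viability values. Healthy-donor PBL were isolated on a density gradient, rested overnight, then seeded as non-adherent cells at 5 × 10^5 cells/mL with 2.5 μg/mL PHA and exposed to graded compound concentrations. Leukemia cells were grown in RPMI-1640 with 10% FBS, seeded at 8 × 10^3 cells/well, pre-incubated 18 h at 37 °C, and dosed in triplicate.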

[27] = Selectivity index, ratio of IC50 for phytohematoaglutinin-stimulated human PBL to GI50 for human Jurkat cells; procedure, shortened: as §4
[28] = Metabolic stability in human liver microsomes assessed as parent compound remaining at 10 uM after 60 mins by fluorescence based HPLC analysis; type: ADME, microsome; conditions: read-out: Stability
Procedure, shortened: (§5)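 Compound at 10 μM final in 0.1 M KH2PO4 pH 7.4 with 1.0 mg/mL pooled mixed-gender human liver microsomes, without or with 1 mM NADPH; buffer-only controls. Started with microsomes after 3-min equilibration and run at 37 °C for 0–60 min. Stopped with ice-cold acetonitrile, centrifuged, supernatant run on C18 HPLC with fluorescence detection (ex 344/em 493 nm). % remaining from peak area versus 0 min. Mean ± SD, n = 3–4.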

[29] = system: Liver; test: Metabolic stability in human liver microsomes at 10 uM after 60 mins in presence of NADPH by fluorescence based HPLC analysis; type: ADME, microsome; conditions: 1 h; procedure, shortened: as §5
[30] = system: Liver; test: Drug metabolism in human liver microsomes assessed as 7-phenyl-3H-pyrrolo[3,2-f]quinolin-9(6H)-one formation at 10 uM after 60 mins by fluorescence based HPLC analysis; type: ADME, microsome; conditions: 1 h; procedure, shortened: as §5
[31] = system: Liver; test: Drug level in human liver microsomes treated with 3-Benzoyl-7-phenyl-6H-pyrrolo[3,2-f]quinolin-9-one at 10 uM after 60 mins by fluorescence based HPLC analysis; type: ADME, microsome; conditions: 1 h; procedure, shortened: as §5

Structure (SMILES)	GI50 [1] [nM]	GI50 [2] [nM]	GI50 [3] [nM]	GI50 [4] [nM]	GI50 [6] [nM]	GI50 [7] [nM]	GI50 [8] [nM]	GI50 [9] [nM]	GI50 [10] [nM]	GI50 [11] [nM]	IC50 [16] [nM]	inhibition [17] [%]	GI50 [5] [nM]	further results
O=C(c1ccccc1)N1CCc2c1ccc1[nH]c(-c3ccccc3)cc(=O)c21	2640	1040	256	1340	1540	2170	331	918	1590	1110	–	–	918	–
O=C(c1ccccc1)n1ccc2c3c(=O)cc(-c4ccccc4)[nH]c3ccc21	2	12	0.3	16	2	5	0.2	10	0.1	0.2	890	70	0.9	IC50 [12]: 28000 nM; Activity [20]: >50%; Activity [21]: >50%; Activity [22]: Active; Activity [23]: Active; Activity [24]: Dose-dependent effect; Activity [25]: Dose-dependent effect; IC50 [15]: 15200 nM; Selectivity Index [26]: 1000 - 2000; Selectivity Index [27]: 1000 - 2000; Activity [18]: Active; Activity [19]: Active; remaining at 1 h, 10 µM [28]: > 60%; Stability [29]: Stable; Drug metabolism [30]: Metabolite_Detected
O=c1cc(-c2ccccc2)[nH]c2ccc3c(c12)CCN3S(=O)(=O)c1ccc(C(F)(F)F)cc1	1620	435	211	256	356	846	373	541	255	475	–	–	336	–
O=C(c1ccccc1)N1CCc2cc3[nH]c(-c4ccccc4)cc(=O)c3cc21	3740	818	132	2320	1980	2320	1450	3560	5440	6320	–	–	1660	–
O=c1cc(-c2ccccc2)[nH]c2ccc3[nH]ccc3c12	–	–	–	–	–	–	–	–	–	–	–	–	–	Drug metabolism [31]: Metabolite_Detected
CS(=O)(=O)N1CCc2cc3[nH]c(-c4ccccc4)cc(=O)c3cc21	> 10000	> 10000	> 10000	> 10000	> 10000	> 10000	7640	> 10000	> 10000	> 10000	–	–	> 10000	–

Second part, led by results:

GI50 [1] [nM]	GI50 [2] [nM]	GI50 [3] [nM]	GI50 [4] [nM]	GI50 [6] [nM]	GI50 [7] [nM]	GI50 [8] [nM]	GI50 [9] [nM]	GI50 [10] [nM]	GI50 [11] [nM]	IC50 [16] [nM]	inhibition [17] [%]	Structure (SMILES)	GI50 [5] [nM]	further results
291	235	35	372	352	71	563	451	623	521	–	–	CS(=O)(=O)N1CCc2c1ccc1[nH]c(-c3ccccc3)cc(=O)c21	271	–
215	42	18	34	49	92	36	3	7	152	1200	42	CS(=O)(=O)n1ccc2c3c(=O)cc(-c4ccccc4)[nH]c3ccc21	23	IC50 [12]: > 100000 nM; Activity [13]: Active; Activity [14]: Active; IC50 [15]: > 100000 nM; Activity [18]: Active; Activity [19]: Active
2	17	0.1	0.3	19	74	1.6	9	1	5	–	–	O=C(C1CC1)n1ccc2c3c(=O)cc(-c4ccccc4)[nH]c3ccc21	0.4	–
335	32	48	55	65	222	26	52	5	195	1100	37	Cc1ccc(S(=O)(=O)n2ccc3c4c(=O)cc(-c5ccccc5)[nH]c4ccc32)cc1	33	–
155	92	27	145	85	66	212	171	255	96	2200	18	O=C(NC1CC1)n1ccc2c3c(=O)cc(-c4ccccc4)[nH]c3ccc21	11	–
39	32	147	81	86	42	22	63	23	5	2400	29	O=c1cc(-c2ccccc2)[nH]c2ccc3c(ccn3S(=O)(=O)c3ccc(C(F)(F)F)cc3)c12	33	–
